Measured values reported in ChEMBL document CHEMBL4152190, “Microwave-assisted one-pot synthesis of new phenanthrene fused-tetrahydrodibenzo-acridinones as potential cytotoxic and apoptosis inducing agents” (Eur J Med Chem, 2018).
Active and inactive are the calls of the source. The rule behind the calls is not given here.

How the values were obtained:
Homo sapiens [1] = organism: Homo sapiens; assay: Inhibition of F-actin polymerization in human SKOV3 cells assessed as induction of stress fibers disruption around nucleus at 0.1 to 0.5 uM after 24 hrs by rhodamine-phalloidin/[…] staining-based confocal fluorescence microscopic analysis; assay type: cell-based
Procedure, shortened: (§1)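 SKOV-3 cells (1×10^6/well) on coverslips, grown 24 h, then exposed 24 h. Washed, fixed in 4% paraformaldehyde in PBS, stained with rhodamine-phalloidin (F-actin) and […] (nuclei), mounted in anti-fade medium, and imaged by confocal microscopy at 20×.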

SK-OV-3 [2] = assay: Induction of apoptosis in human SKOV3 cells assessed as chromatin condensation at 0.1 to 0.5 uM after 24 hrs by […] staining-based fluorescence microscopic analysis; assay type: functional, cell-based
Procedure, shortened: (§2)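 SKOV-3 cells on coverslips (5×10^5/well), adhered 24 h, then exposed 24 h. Fixed in 4% formaldehyde 10 min at 4 °C, stained with […] (5 µg/mL) 30 min at room temperature, and nuclear morphology scored by fluorescence microscopy (ex 350/em 460 nm, 20×).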

SK-OV-3 [3] = assay: Induction of apoptosis in human SKOV3 cells assessed as increase in caspase3 activity at 0.5 uM using Ac-DEVDpNA as substrate pretreated for 24 hrs followed by substrate addition and measured for 2 hrs by colorimetric analysis relative to control; assay type: functional
Procedure, shortened: (§3)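 SKOV-3 cells (2×10^5/well) exposed 24 h, trypsinised, lysed 20 min, and lysate cleared at 15000 rpm for 10 min at 4 °C. Supernatant incubated with reaction buffer and Ac-DEVD-pNA 2 h at 37 °C, then read at 405 nm. Activity expressed as fold of untreated control (set to 1).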

SK-OV-3 [4] = assay: Cytotoxicity against human SKOV3 cells after 48 hrs by MTT assay; assay type: functional, cell-based; details: SK-OV-3, 48 h
Procedure, shortened: (§4)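 ATCC lines grown in DMEM or RPMI with 10% FBS and antibiotic-antimycotic, 37 °C, 5% CO2. Seeded at 3×10^4 cells/well, 24 h before dosing with vehicle (DMSO) controls. […] Cisplatin as reference.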

HT-1080 = assay: Cytotoxicity against human HT1080 cells after 48 hrs by MTT assay; assay type: functional, cell-based; details: HT-1080, 48 h; procedure, shortened: as §4
PC-3 = assay: Cytotoxicity against human PC3 cells after 48 hrs by MTT assay; assay type: functional, cell-based; details: PC-3, 48 h; procedure, shortened: as §4
SK-OV-3 [5] = assay: Induction of oxidative stress in human SKOV3 cells assessed as ROS generation by measuring fluorescence intensity at 0.1 uM after 24 hrs by carboxy-H2DCFDA dye-based flow cytometric analysis (reference value: 100%); assay type: functional
Procedure, shortened: (§5)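 SKOV-3 cells (2×10^5/well) exposed 24 h, trypsinised, and loaded with 10 µM carboxy-H2DCFDA in PBS 15 min at room temperature in the dark. After washing, green DCF fluorescence was read by flow cytometry and expressed as % of control (100%).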

SK-OV-3 [6] = assay: Induction of apoptosis in human SKOV3 cells assessed as increase in pyknotic nuclei at 0.1 to 0.5 uM after 24 hrs by […] staining-based fluorescence microscopic analysis; assay type: functional, cell-based; procedure, shortened: as §2
SK-OV-3 [7] = assay: Induction of apoptosis in human SKOV3 cells assessed as increase in caspase3 activity at 0.2 uM using Ac-DEVDpNA as substrate pretreated for 24 hrs followed by substrate addition and measured for 2 hrs by colorimetric analysis relative to control; assay type: functional; procedure, shortened: as §3
SK-OV-3 [8] = assay: Cell cycle arrest in human SKOV3 cells assessed as accumulation of cells at G2/M phase at 0.1 uM after 24 hrs by propidium iodide staining-based flow cytometric analysis (reference value: 14.7%); assay type: functional
Procedure, shortened: (§6)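 SKOV-3 cells (1×10^6/well) exposed 24 h, trypsinised, washed in PBS, fixed in 70% ethanol 30 min at 4 °C, stained 15 min in the dark at room temperature with PBS containing propidium iodide, Triton X and DNase-free RNase A. DNA content read by flow cytometry (15,000 events per methods; legend cites 10,000 cells). G0/G1, S and G2/M percentages taken from instrument software.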

SK-OV-3 [9] = assay: Cell cycle arrest in human SKOV3 cells assessed as accumulation of cells at S phase at 0.1 uM after 24 hrs by propidium iodide staining-based flow cytometric analysis (reference value: 5%); assay type: functional; procedure, shortened: as §6
SK-OV-3 [10] = assay: Cell cycle arrest in human SKOV3 cells assessed as accumulation of cells at G2/M phase at 0.2 uM after 24 hrs by propidium iodide staining-based flow cytometric analysis (reference value: 14.7%); assay type: functional; procedure, shortened: as §6
SK-OV-3 [11] = assay: Inhibition of spheroid growth in human SKOV3 cells at 0.5 uM after 72 hrs by phase contrast microscopic analysis; assay type: functional, cell-based
Procedure, shortened: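 SKOV-3 cells (5000/well) in ultra-low-attachment round-bottom wells, grown 2 days to form spheroids, then exposed for 72 h. Spheroid growth and surface area assessed by phase contrast microscopy.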

SK-OV-3 [12] = assay: Induction of apoptosis in human SKOV3 cells assessed as nuclear fragmentation at 0.1 to 0.5 uM after 24 hrs by […] staining-based fluorescence microscopic analysis; assay type: functional, cell-based; procedure, shortened: as §2
HEK-293T = assay: Cytotoxicity against human HEK293T cells after 48 hrs by MTT assay; assay type: cell-based; procedure, shortened: as §4
SK-OV-3 [13] = assay: Induction of apoptosis in human SKOV3 cells assessed as increase in horse shoe shaped nuclei at 0.1 to 0.5 uM after 24 hrs by […] staining-based fluorescence microscopic analysis; assay type: functional, cell-based; procedure, shortened: as §2
HeLa = assay: Cytotoxicity against human HeLa cells after 48 hrs by MTT assay; assay type: functional, cell-based; procedure, shortened: as §4
[14] = Selectivity index, ratio of IC50 for cytotoxicity against human HEK293T cells to IC50 for cytotoxicity against human SKOV3 cells after 48 hrs by MTT assay; assay type: toxicity, cell-based; details: HEK293T cells versus SKOV3 cells, read-out: Ratio IC50
SK-OV-3 [15] = assay: Cell cycle arrest in human SKOV3 cells assessed as accumulation of cells at G2/M phase at 0.5 uM after 24 hrs by propidium iodide staining-based flow cytometric analysis (reference value: 14.7%); assay type: functional; procedure, shortened: as §6
SK-OV-3 [16] = assay: Cell cycle arrest in human SKOV3 cells assessed as decrease in cells at G0/G1 phase at 0.1 to 0.5 uM after 24 hrs by propidium iodide staining-based flow cytometric analysis; assay type: functional; procedure, shortened: as §6
SK-OV-3 [17] = assay: Induction of oxidative stress in human SKOV3 cells assessed as ROS generation by measuring fluorescence intensity at 0.1 to 0.5 uM after 24 hrs by carboxy-H2DCFDA dye-based flow cytometric analysis relative to untreated control; assay type: functional; procedure, shortened: as §5
SK-OV-3 [18] = assay: Induction of apoptosis in human SKOV3 cells assessed as increase in caspase3 activity at 0.1 uM using Ac-DEVDpNA as substrate pretreated for 24 hrs followed by substrate addition and measured for 2 hrs by colorimetric analysis relative to control; assay type: functional; procedure, shortened: as §3
SK-OV-3 [19] = assay: Induction of apoptosis in human SKOV3 cells assessed as disruption of mitochondrial membrane potential at 0.1 to 0.5 uM after 24 hrs by JC-1 dye-based fluorescence microscopic analysis; assay type: functional, cell-based
Procedure, shortened: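 SKOV-3 cells at 5×10^5 cells/mL, adhered overnight, exposed 24 h with DMSO-treated controls. Stained with JC-1 (5 µg/mL in PBS) 30 min at room temperature, washed, and imaged in red (J-aggregate) and green (monomer) channels by fluorescence microscopy at 20×.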

SK-OV-3 [20] = assay: Cell cycle arrest in human SKOV3 cells assessed as accumulation of cells at S phase at 0.5 uM after 24 hrs by propidium iodide staining-based flow cytometric analysis (reference value: 5%); assay type: functional; procedure, shortened: as §6
SK-OV-3 [21] = assay: Induction of oxidative stress in human SKOV3 cells assessed as ROS generation by measuring fluorescence intensity at 0.5 uM after 24 hrs by carboxy-H2DCFDA dye-based flow cytometric analysis (reference value: 100%); assay type: functional; procedure, shortened: as §5
SK-OV-3 [22] = assay: Induction of oxidative stress in human SKOV3 cells assessed as ROS generation by measuring fluorescence intensity at 0.2 uM after 24 hrs by carboxy-H2DCFDA dye-based flow cytometric analysis (reference value: 100%); assay type: functional; procedure, shortened: as §5
SK-OV-3 [23] = assay: Cell cycle arrest in human SKOV3 cells assessed as accumulation of cells at S phase at 0.2 uM after 24 hrs by propidium iodide staining-based flow cytometric analysis (reference value: 5%); assay type: functional; procedure, shortened: as §6
Homo sapiens [24] = organism: Homo sapiens; assay: Inhibition of F-actin polymerization in human SKOV3 cells assessed as decrease in F-actin extensions at 0.1 to 0.5 uM after 24 hrs by rhodamine-phalloidin/[…] staining-based confocal fluorescence microscopic analysis; assay type: cell-based; procedure, shortened: as §1

For `COc1cc2c3c(c4cc(OC)c(OC)cc4c2cc1OC)C(c1cccc(C(F)(F)F)c1)C1=C(CCCC1=O)N3` (stereo not drawn), the inhibition (Homo sapiens [1]) was “Active”, the Activity (SK-OV-3 [2]) was “Active” and the “fold change (FC)” value (SK-OV-3 [3]) was 3.78. The IC50 (SK-OV-3 [4]) was 0.24 µM, the IC50 (HT-1080) was 3.89 µM and the IC50 (PC-3) was 11.8 µM. The Activity (SK-OV-3 [5]) was 128.5%, the Activity (SK-OV-3 [6]) was “Active” and the “fold change (FC)” value (SK-OV-3 [7]) was 2.45. The Activity (SK-OV-3 [8]) was 22.6%, the Activity (SK-OV-3 [9]) was 2.3% and the Activity (SK-OV-3 [10]) was 33.5%. The inhibition (SK-OV-3 [11]) was “Active”, the Activity (SK-OV-3 [12]) was “Active” and the IC50 (HEK-293T) was 18.5 µM. For the same molecule, the Activity (SK-OV-3 [13]) was “Active”, the IC50 (HeLa) was 4.38 µM and the selectivity ratio at 48 h [14] was 77. For the same molecule, the Activity (SK-OV-3 [15]) was 37.9%, the Activity (SK-OV-3 [16]) was “Active” and the “fold change (FC)” value (SK-OV-3 [17]) was 2. For the same molecule, the “fold change (FC)” value (SK-OV-3 [18]) was 1.58, the Activity (SK-OV-3 [19]) was “Active” and the Activity (SK-OV-3 [20]) was 14.1%. The Activity (SK-OV-3 [21]) was 204.76%, the Activity (SK-OV-3 [22]) was 150.3% and the Activity (SK-OV-3 [23]) was 19.3%. The inhibition (Homo sapiens [24]) was “Active”.
